The source made the active and inactive calls. No cut-off for these calls is given here.
Key:
[1] = biological target: T1, C-C chemokine receptor type 2 (Homo sapiens, UniProt P41597); experiment: Displacement of [3H]-CCR2-RA from human CCR2b expressed in human U2OS cell membranes incubated for 2 hrs by scintillation counting method; settings: for Activity: Cell membrane, filed as antagonist
Outline: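 U2OS-CCR2 membranes (5–30 μg protein) in 50 mM Tris-HCl pH 7.4, 5 mM MgCl2, 0.1% CHAPS. Coincubation 2 h at 25 °C with competitor 0.01 nM–10 μM and ~6 nM [3H]-CCR2-RA. Nonspecific binding with 10 μM JNJ-27141491. GF/B filtration, scintillation counting, IC50 by sigmoidal fit, Ki by Cheng–Prusoff.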

[2] = Stability in pH 7.4 Tris-HCl containing 5 mM MgCl2 and 0.1% CHAPS assessed as intact compound level measured at room temperature; format: physicochemical; settings: buffer, pH 7.4, 5000 µM
[3] = GSH reactivity at 1 mM in presence of 80 uM reduced glutathione measured at 37 degC for over 4 hrs; format: physicochemical; settings: 1000 µM
[4] = biological target: T1, C-C chemokine receptor type 2; experiment: Displacement of [3H]-CCR2-RA-(R) from human CCR2b expressed in human U2OS cell membranes pre-incubated for 4 hrs before radio ligand addition and measured after 20 mins by scintillation counting method; design: species or system Cell membrane
Target sequence in this assay (P41597 whole entry): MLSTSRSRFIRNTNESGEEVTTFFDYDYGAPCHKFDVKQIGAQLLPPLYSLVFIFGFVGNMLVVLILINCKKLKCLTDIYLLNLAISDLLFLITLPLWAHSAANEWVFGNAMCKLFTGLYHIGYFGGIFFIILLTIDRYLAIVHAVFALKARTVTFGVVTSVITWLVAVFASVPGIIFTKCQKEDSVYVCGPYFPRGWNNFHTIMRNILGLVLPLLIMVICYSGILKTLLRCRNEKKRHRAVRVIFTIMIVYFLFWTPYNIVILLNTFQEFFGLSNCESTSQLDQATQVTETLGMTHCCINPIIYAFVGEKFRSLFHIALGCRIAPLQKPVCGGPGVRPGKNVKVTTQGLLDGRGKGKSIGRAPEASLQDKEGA

[5] = biological target: T1, C-C chemokine receptor type 2; experiment: (§1) Displacement of [3H]-CCR2-RA-(R) from human CCR2b expressed in human U2OS cell membranes assessed as radio ligand binding recovery at 10 times IC50 incubated for 2 hrs after pre-treatment with iodoacetamide for 30 mins and followed by extensive washing and centrifugation cycles before addition of [3H]-CCR2-RA-[R] for 2 hrs by scintillation counting method; settings: Cell membrane
Target sequence in this assay (P41597 whole entry, looked up): as the sequence (P41597 whole entry) above

[6] = biological target: T1, C-C chemokine receptor type 2; experiment: as §1, with “N-ethylmaleimide” for “iodoacetamide”; settings: Cell membrane
Target sequence in this assay (P41597 whole entry, looked up): as the sequence (P41597 whole entry) above

[7] = biological target: T1, C-C chemokine receptor type 2; experiment: Antagonist activity at human CCR2 expressed in human U2OS cell membranes as inhibition of [35S]GTPgammaS binding pre-incubated for 30 mins before CCL2 stimulation and followed by further incubation for 90 mins by scintillation counting method; format: functional; settings: for inhibition: Cell membrane, filed as antagonist
Outline: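 Preincubation 30 min at 25 °C with increasing ligand plus EC80 CCL2 (20 nM). [35S]GTPγS 0.3 nM added for 90 min at 25 °C, then filtration and scintillation counting. Basal without ligand/chemokine; pIC50 by sigmoidal fit.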

[8] = Displacement of [3H]-CCR2-RA-[R] from human CCR2 C232S mutant expressed in CHO cell membranes incubated for 2 hrs by scintillation counting method; design: species or system Cell membrane
CHO [9] = experiment: as §1, with “CCR2 C70S mutant” for “CCR2b”, “CHO” for “human U2OS”, “hrs” for “hrs after pre-treatment with iodoacetamide for 30 mins and”; settings: Cell membrane
CHO [10] = experiment: as §1, with “CCR2 C75S mutant” for “CCR2b”, “CHO” for “human U2OS”, “hrs” for “hrs after pre-treatment with iodoacetamide for 30 mins and”; settings: Cell membrane
CHO [11] = experiment: as §1, with “CCR2 C232S mutant” for “CCR2b”, “CHO” for “human U2OS”, “hrs” for “hrs after pre-treatment with iodoacetamide for 30 mins and”; settings: Cell membrane
CHO [12] = experiment: as §1, with “CCR2 […] mutant” for “CCR2b”, “CHO” for “human U2OS”, “hrs” for “hrs after pre-treatment with iodoacetamide for 30 mins and”; settings: Cell membrane
[13] = biological target: T1, C-C chemokine receptor type 2; experiment: Displacement of [3H]-CCR2-RA-(R) from human CCR2b expressed in human U2OS cell membranes pre-incubated for 0 hrs before radio ligand addition and measured after 20 mins by scintillation counting method; design: species or system Cell membrane
Target sequence in this assay (P41597 whole entry): as above

[14] = biological target: T1, C-C chemokine receptor type 2; experiment: as §1, with “hrs” for “hrs after pre-treatment with iodoacetamide for 30 mins and”; settings: Cell membrane, filed as antagonist
Target sequence in this assay (P41597 whole entry, looked up): as the sequence (P41597 whole entry) above

[15] = biological target: T1, C-C chemokine receptor type 2; experiment: Antagonist activity at human CCR2 expressed in HEK293 cells assessed as inhibition of beta-arrestin recruitment pre-incubated for 20 mins before CCL2 stimulation and followed by further incubation for 90 mins by NanoBiT CCR2 assay based
Target sequence in this assay (P41597 whole entry): as above

[16] = biological target: T1, C-C chemokine receptor type 2; experiment: Antagonist activity at human CCR2 expressed in HEK293 cells assessed as inhibition of beta-arrestin recruitment pre-incubated for 20 mins followed by drug wash out before CCL2 stimulation and followed by further incubation for 90 mins by NanoBiT CCR2 assay based
Target sequence in this assay (P41597 whole entry): as above

[17] = biological target: T1, C-C chemokine receptor type 2; experiment: Antagonist activity at human CCR2 expressed in human U2OS cell membranes as [35S]GTPgammaS binding level at 250 nM pre-incubated for 30 mins before CCL2 stimulation and followed by further incubation for 90 mins by scintillation counting method relative to control; format: functional; design: scale not given: the % may be the effect or the level left; settings: Cell membrane, filed as antagonist
Outline: (§2)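 U2OS-CCR2 membranes (40 μg) preincubated with or without single compound concentration (600 or 250 nM) in 50 mM Tris-HCl pH 7.4/5 mM MgCl2, then four centrifugation/wash cycles (unwashed: final spin only). Resuspended in buffer with NaCl, EDTA, BSA, saponin 0.5 mg/mL, GDP 10 μM and 20 nM CCL2. 30 min at 25 °C, then [35S]GTPγS 0.3 nM 90 min, filtration; expressed relative to CCL2 alone.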
Target sequence in this assay (P41597 whole entry, looked up): as the sequence (P41597 whole entry) above

[18] = biological target: T1, C-C chemokine receptor type 2; experiment: Antagonist activity at human CCR2 expressed in human U2OS cell membranes as [35S]GTPgammaS binding level at 250 nM pre-incubated for 30 mins followed by drug wash out before CCL2 stimulation and followed by further incubation for 90 mins by scintillation counting method relative to control; format: functional; design: scale not given: the % may be the effect or the level left; settings: Cell membrane, filed as antagonist; outline: as §2
Target sequence in this assay (P41597 whole entry, looked up): as the sequence (P41597 whole entry) above

[19] = biological target: T1, C-C chemokine receptor type 2; experiment: Ratio of IC50 for antagonist activity at human CCR2 expressed in HEK293 cells assessed as inhibition of beta-arrestin recruitment pre-incubated for 20 mins followed by drug wash out before CCL2 stimulation and followed by further incubation for 90 mins by NanoBiT CCR2 assay to IC50 for antagonist activity at human CCR2 expressed in HEK293 cells assessed as inhibition of beta-arrestin recruitment pre-incubated for 20 mins before CCL2 stimulation and followed by further incubation for 90 mins by NanoBiT CCR2 assay
Target sequence in this assay (P41597 whole entry, looked up): as the sequence (P41597 whole entry) above

[20] = biological target: T1, C-C chemokine receptor type 2; experiment: Displacement of [3H]-CCR2-RA-[R] from wild type human CCR2 expressed in CHO cell membranes incubated for 2 hrs by scintillation counting method; design: species or system Cell membrane
Target sequence in this assay (P41597 whole entry): as above

[21] = Displacement of [3H]-CCR2-RA-[R] from human CCR2 C70S mutant expressed in CHO cell membranes incubated for 2 hrs by scintillation counting method; design: species or system Cell membrane
[22] = Displacement of [3H]-CCR2-RA-[R] from human CCR2 C75S mutant expressed in CHO cell membranes incubated for 2 hrs by scintillation counting method; design: species or system Cell membrane
[23] = Displacement of [3H]-CCR2-RA-[R] from human CCR2 C70S/C75S/C232S mutant expressed in CHO cell membranes incubated for 2 hrs by scintillation counting method; design: species or system Cell membrane
[24] = biological target: T1, C-C chemokine receptor type 2; experiment: as §1, with “from wild type” for “from”, “CCR2” for “CCR2b”, “CHO” for “human U2OS”, “hrs” for “hrs after pre-treatment with iodoacetamide for 30 mins and”; settings: Cell membrane, filed as antagonist
[25] = biological target: T2, C-C chemokine receptor type 1 (Homo sapiens, UniProt P32246); experiment: Antagonist activity at human CCR1 expressed in human U2OS cell membranes as inhibition of [35S]GTPgammaS binding pre-incubated for 30 mins before CCL3 stimulation and followed by further incubation for 90 mins by scintillation counting method; format: functional, Cell membrane
T2 sequence (P32246 whole entry): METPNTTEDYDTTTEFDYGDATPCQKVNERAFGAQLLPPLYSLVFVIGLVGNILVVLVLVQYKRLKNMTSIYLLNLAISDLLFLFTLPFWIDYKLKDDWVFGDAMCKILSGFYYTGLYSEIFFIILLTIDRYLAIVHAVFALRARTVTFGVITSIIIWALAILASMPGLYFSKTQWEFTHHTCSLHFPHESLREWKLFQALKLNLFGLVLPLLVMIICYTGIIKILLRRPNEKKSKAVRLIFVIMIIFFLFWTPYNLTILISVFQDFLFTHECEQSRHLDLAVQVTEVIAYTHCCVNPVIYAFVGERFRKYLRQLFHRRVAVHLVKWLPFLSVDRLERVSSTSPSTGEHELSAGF

Which Activity [1] does the source give for O=C(O)c1ccc(Oc2ccc(Cl)cc2NS(=O)(=O)c2ccc(Cl)c(Cl)c2)cc1 here?
The Activity was “Dose-dependent effect”.

And the Stabilty [2]?
Its Stabilty is over 6 h.

What about the Stabilty [3] of the same molecule?
The Stabilty was “Unstable”.

What about the Ki ([4]; read-out: pKi (converted)) of the same molecule?
The Ki was 6.31 nM.

What about the Activity [5] of the same molecule?
Its Activity is 104%.

What about the Activity [6] of the same molecule?
The Activity was “inactive”.

And the inhibition [7]?
The inhibition was “Dose-dependent effect”.

What about the pIC50 [8] of the same molecule?
The pIC50 was 7.9.

And the Activity (CHO [9])?
The Activity was 100%.

What about the Activity (CHO [10]) of the same molecule?
The Activity was 100%.

And the Activity (CHO [11])?
Its Activity is 100%.

What about the Activity (CHO [12]) of the same molecule?
Its Activity is “inactive”.

For O=C(NCCNC(=O)c1ccc(S(=O)(=O)F)cc1)c1ccc(Oc2ccc(Cl)cc2NS(=O)(=O)c2ccc(Cl)c(C(F)(F)F)c2)cc1, which Activity [1] is on record?
Its Activity is “Dose-dependent effect”.

And the Ki ([1]; read-out: Ki)?
The Ki was 89 nM.

And the Ki ([1]; read-out: pKi (converted))?
The Ki was 63.1 nM.

Which results are given for N#CSCCNC(=O)c1ccc(Oc2ccc(Cl)cc2NS(=O)(=O)c2ccc(Cl)c(C(F)(F)F)c2)cc1?
Activity [1]: Dose-dependent effect; Ki ([1]; read-out: Ki): 4 nM; Stabilty [2]: > 6 h; Stabilty [3]: Stable; Ki ([13]; read-out: Ki): 2.4 nM; Ki ([13]; read-out: pKi (converted)): 2 nM; Ki ([4]; read-out: Ki): 0.7 nM; Activity [14]: 27%; Activity [5]: 93%; Activity [6]: inactive; IC50 [7]: 33 nM; inhibition [7]: Dose-dependent effect; IC50 [15]: 4 nM; IC50 [16]: 10 nM; Activity [17]: -5%; Activity [18]: -24%; Ratio IC50 [19]: 2.5; IC50 ([20]; read-out: IC50): 2 nM; IC50 ([20]; read-out: pIC50 (converted)): 1.58 nM; pIC50 [21]: 8.4; IC50 [22]: 5 nM; pIC50 [22]: 8.4; IC50 [8]: 1 nM; pIC50 [8]: 8.8; IC50 [23]: 16 nM; pIC50 [23]: 7.8; Activity [24]: 9%; Activity (CHO [9]; filed as antagonist): Active; Activity (CHO [10]; filed as antagonist): 30%; Activity (CHO [11]; filed as antagonist): Active; Activity (CHO [12]): inactive; IC50 [25]: 5010 nM

Which Activity [1] does the source give for O=C(NCCN=C=S)c1ccc(Oc2ccc(Cl)cc2NS(=O)(=O)c2ccc(Cl)c(C(F)(F)F)c2)cc1 here?
The Activity was “Dose-dependent effect”.

What about the Ki ([1]; read-out: Ki) of the same molecule?
Its Ki is 31 nM.

What does the source list for C=CC(=O)NCCNC(=O)c1ccc(Oc2ccc(Cl)cc2NS(=O)(=O)c2ccc(Cl)c(C(F)(F)F)c2)cc1?
Activity [1]: Dose-dependent effect; Ki ([1]; read-out: Ki): 22 nM

— ChEMBL document CHEMBL4732216, “Design and Characterization of an Intracellular Covalent Ligand for CC Chemokine Receptor 2” (J Med Chem, 2021)
